Source: ChEMBL document CHEMBL3351346, “Design, synthesis, structure-function relationship, bioconversion, and pharmacokinetic evaluation of ertapenem prodrugs” (J Med Chem, 2014)

What was measured:
[1] = system: Canis familiaris; assay: Oral bioavailability in fasted Beagle dog assessed as ertapenem level at 10 mg/kg dosed through intraduodenal route by LC-MS/MS method; type: ADME, organism-based, Canis lupus familiaris; settings: in vivo
Summary of the method: (§1)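 After intraduodenal dosing, plasma over 8 h was analysed by LC-MS/MS. Bioavailability was calculated as dose-normalized AUC of ertapenem formed from the prodrug divided by dose-normalized AUC of ertapenem dosed iv. Vehicle was 30% Captisol or 0.5% methylcellulose.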

[2] = Stability in pH 2.0 simulated gastric fluid assessed as compound degradation to beta-lactam ring open products at 1 uM after 60 mins by LC-MS/MS method; type: ADME; settings: read-out: Drug degradation
Summary of the method: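 Incubation was in simulated gastric fluid (SGF, pH 2.0) for 60 min, with loss to the β-lactam ring-opened product measured by LC-MS/MS.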

[3] = Stability in pH 7.4 phosphate buffer assessed as compound remaining at 50 uM after 3 hrs by LC-MS/MS method; type: physicochemical; settings: read-out: Stability
[4] = system: Rattus norvegicus; assay: Oral bioavailability in fasted Sprague-Dawley rat assessed as ertapenem level at 10 mg/kg dosed through intraduodenal route by LC-MS/MS method; type: ADME, organism-based; settings: in vivo; summary of the method: as §1
[5] = system: Rattus norvegicus; assay: AUC (0 to 8 hrs) in fasted Sprague-Dawley rat assessed as 8-OH, C-3 ester level at 10 mg/kg dosed through intraduodenal route by LC-MS/MS method; type: ADME, organism-based, Plasma; parameters: time < 8 hr, dose 10 mg/kg, route intraduodenal; settings: in vivo, other, BLD = below limit of detection
Summary of the method: (§2)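 Prodrugs were given intraduodenally to bypass stomach acid. Plasma was sampled at intervals over 8 h, and parent prodrug, the two monoester metabolites and ertapenem were quantified by LC-MS/MS. The lower limit of quantitation was 5 nM. AUC(0–8) was used, and it differed from AUC(0–∞) by ±20%. Vehicles were 30% Captisol or 0.5% methylcellulose, as solution or suspension depending on compound.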

[6] = system: Canis familiaris; assay: AUC (0 to 8 hrs) in fasted Beagle dog assessed as 8-OH, benzoate ester level at 10 mg/kg dosed through intraduodenal route by LC-MS/MS method; type: ADME, organism-based, Canis lupus familiaris, Plasma; parameters: time < 8 hr, dose 10 mg/kg, route intraduodenal; settings: in vivo, other; summary of the method: as §2
[7] = Stability in pH 6.5 simulated gastrointestinal fluid assessed as compound remaining at 50 uM after 3 hrs by LC-MS/MS method; type: ADME; settings: read-out: Stability
Summary of the method: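 Compounds at 50 μM were incubated in fasted-state simulated intestinal fluid (FaSSIF, pH 6.5) for over 3 h. Percent remaining was determined by LC-MS/MS.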

[8] = system: Canis familiaris; assay: AUC (0 to 8 hrs) in fasted Beagle dog assessed as 8-OH, C-3 ester level at 10 mg/kg dosed through intraduodenal route by LC-MS/MS method; type: ADME, organism-based, Canis lupus familiaris, Plasma; parameters: time < 8 hr, dose 10 mg/kg, route intraduodenal; settings: in vivo, other; summary of the method: as §2
[9] = system: Rattus norvegicus; assay: AUC (0 to 8 hrs) in fasted Sprague-Dawley rat assessed as 8-OH, benzoate ester level at 10 mg/kg dosed through intraduodenal route by LC-MS/MS method; type: ADME, organism-based, Plasma; parameters: time < 8 hr, dose 10 mg/kg, route intraduodenal; settings: in vivo, other, BLD = below limit of detection; summary of the method: as §2
[10] = system: Rattus norvegicus; assay: AUC (0 to 8 hrs) in fasted Sprague-Dawley rat at 10 mg/kg dosed through intraduodenal route by LC-MS/MS method; type: ADME, organism-based, Plasma; parameters: time < 8 hr, dose 10 mg/kg, route intraduodenal; settings: in vivo, other, 8 h, BLD = below limit of detection; summary of the method: as §2
[11] = system: Canis familiaris; assay: Oral bioavailability in fasted Beagle dog assessed as assessed as ertapenem and monoetser metabolites level at 10 mg/kg dosed through intraduodenal route by LC-MS/MS method; type: ADME, organism-based, Canis lupus familiaris; settings: in vivo
Summary of the method: (§3)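 Total absorption followed intraduodenal dosing with LC-MS/MS of plasma over 8 h. It was calculated as the combined dose-normalized AUC of circulating parent prodrug, ertapenem and two monoesters, divided by dose-normalized AUC of ertapenem given iv. Vehicle was 30% Captisol or 0.5% methylcellulose.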

[12] = system: Rattus norvegicus; assay: Oral bioavailability in fasted Sprague-Dawley rat assessed as ertapenem and monoetser metabolites level at 10 mg/kg dosed through intraduodenal route by LC-MS/MS method; type: ADME, organism-based; settings: in vivo; summary of the method: as §3
[13] = system: Canis familiaris; assay: AUC (0 to 8 hrs) in fasted Beagle dog at 10 mg/kg dosed through intraduodenal route by LC-MS/MS method; type: ADME, organism-based, Canis lupus familiaris, Plasma; parameters: time < 8 hr, dose 10 mg/kg, route intraduodenal; settings: in vivo, other, 8 h; summary of the method: as §2
[14] = system: Rattus norvegicus; assay: Oral bioavailability in fasted Sprague-Dawley rat assessed as ertapenem level at 7.4 mg/kg dosed through intraduodenal route by LC-MS/MS method; type: ADME, organism-based; settings: in vivo; summary of the method: as §1
[15] = system: Rattus norvegicus; assay: AUC (0 to 8 hrs) in fasted Sprague-Dawley rat at 7.4 mg/kg dosed through intraduodenal route by LC-MS/MS method; type: ADME, organism-based, Plasma; parameters: time < 8 hr, dose 7.4 mg/kg, route intraduodenal; settings: in vivo, other, BLD = below limit of detection; summary of the method: as §2
[16] = system: Rattus norvegicus; assay: AUC (0 to 8 hrs) in fasted Sprague-Dawley rat assessed as ertapenem level at 7.4 mg/kg dosed through intraduodenal route by LC-MS/MS method; type: ADME, organism-based, Plasma; parameters: time < 8 hr, dose 7.4 mg/kg, route intraduodenal; settings: in vivo, other; summary of the method: as §2
[17] = system: Rattus norvegicus; assay: Oral bioavailability in fasted Sprague-Dawley rat assessed as ertapenem and monoetser metabolites level at 7.4 mg/kg dosed through intraduodenal route by LC-MS/MS method; type: ADME, organism-based; settings: in vivo; summary of the method: as §3
[18] = Stability in rat plasma assessed as compound remaining at 50 uM at 37 degC after 60 mins by LC-MS/MS method; type: ADME, cell-free; settings: read-out: Stability
Summary of the method: (§4)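 Prodrugs were incubated in rat or human plasma for 60 min. Disappearance of prodrug and concomitant appearance of ertapenem were followed by LC-MS/MS, and in selected cases monoesters from partial hydrolysis were also monitored. Ertapenem itself was incubated the same way as a control.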

[19] = system: Rattus norvegicus; assay: AUC (0 to 8 hrs) in fasted Sprague-Dawley rat assessed as 8-OH, C-3 ester level at 4.41 mg/kg dosed through intraduodenal route by LC-MS/MS method; type: ADME, organism-based, Plasma; parameters: time < 8 hr, dose 4.41 mg/kg, route intraduodenal; settings: in vivo, other; summary of the method: as §2
[20] = system: Rattus norvegicus; assay: Oral bioavailability in fasted Sprague-Dawley rat assessed as ertapenem and monoetser metabolites level at 4.41 mg/kg dosed through intraduodenal route by LC-MS/MS method; type: ADME, organism-based; settings: in vivo; summary of the method: as §3
[21] = AUC (0 to 8 hrs) in fasted Sprague-Dawley rat at 4.41 mg/kg dosed through intraduodenal route by LC-MS/MS method; type: ADME, organism-based; parameters: time < 8 hr, dose 4.41 mg/kg, route intraduodenal; settings: plasma; summary of the method: as §2
[22] = system: Rattus norvegicus; assay: Oral bioavailability in fasted Sprague-Dawley rat assessed as ertapenem level at 4.41 mg/kg dosed through intraduodenal route by LC-MS/MS method; type: ADME, organism-based; settings: in vivo; summary of the method: as §1
[23] = system: Rattus norvegicus; assay: AUC (0 to 8 hrs) in fasted Sprague-Dawley rat assessed as 8-OH, benzoate ester level at 4.41 mg/kg dosed through intraduodenal route by LC-MS/MS method; type: ADME, organism-based, Plasma; parameters: time < 8 hr, dose 4.41 mg/kg, route intraduodenal; settings: in vivo, other; summary of the method: as §2
[24] = system: Rattus norvegicus; assay: AUC (0 to 8 hrs) in fasted Sprague-Dawley rat assessed as ertapenem level at 4.41 mg/kg dosed through intraduodenal route by LC-MS/MS method; type: ADME, organism-based, Plasma; parameters: time < 8 hr, dose 4.41 mg/kg, route intraduodenal; settings: in vivo, other; summary of the method: as §2
[25] = system: Canis familiaris; assay: AUC (0 to 8 hrs) in fasted Beagle dog assessed as ertapenem level at 10 mg/kg dosed through intraduodenal route by LC-MS/MS method; type: ADME, organism-based, Canis lupus familiaris, Plasma; parameters: time < 8 hr, dose 10 mg/kg, route intraduodenal; settings: in vivo, other; summary of the method: as §2
[26] = system: Rattus norvegicus; assay: AUC (0 to 8 hrs) in fasted Sprague-Dawley rat assessed as ertapenem level at 10 mg/kg dosed through intraduodenal route by LC-MS/MS method; type: ADME, organism-based, Plasma; parameters: time < 8 hr, dose 10 mg/kg, route intraduodenal; settings: in vivo, other; summary of the method: as §2
[27] = Stability in human plasma assessed as compound remaining at 50 uM at 37 degC after 60 mins by LC-MS/MS method; type: ADME, cell-free; settings: read-out: Stability; summary of the method: as §4

SMILES | F [1] | degraded at 1 h, 1 µM [2] | remaining at 3 h, 50 µM [3] | F [4] | AUC [5] | AUC ([6]; BLD = below limit of detection) | remaining at 3 h, 50 µM [7] | AUC [8] | AUC [9] | AUC [10] | F [11] | F [12] | AUC ([13]; BLD = below limit of detection) | remaining at 1 h, 50 µM [18] | AUC [26] | remaining at 1 h, 50 µM [27] | other results
C[C@@H](O)[C@H]1C(=O)N2C(C(=O)OCOC(=O)C(C)(C)C)=C(S[C@@H]3CN[C@H](C(=O)Nc4cccc(C(=O)OCOC(=O)C(C)(C)C)c4)C3)[C@H](C)[C@H]12 | 3% | > 25% | > 95% | 0.4% | BLD | BLD | > 95% | < 0.1 µM·h | BLD | BLD | 3.07% | 0.4% | BLD |  |  |  | 
Cc1oc(=O)oc1COC(=O)C1=C(S[C@@H]2CN[C@H](C(=O)Nc3cccc(C(=O)OCc4oc(=O)oc4C)c3)C2)[C@H](C)[C@@H]2[C@@H]([C@@H](C)O)C(=O)N12 |  | > 25% | > 95% |  |  |  | > 95% |  |  |  |  |  |  | 0% |  |  | F [14]: 0.8%; AUC [15]: BLD; AUC [16]: 0.3 µM·h; F [17]: 0.8%
CCOC(=O)C1=C(S[C@@H]2CN[C@H](C(=O)Nc3cccc(C(=O)OCC)c3)C2)[C@H](C)[C@@H]2[C@@H]([C@@H](C)O)C(=O)N12 | 18.1% | > 25% | > 95% |  |  |  | > 95% | 2.2 µM·h |  |  | 31.3% |  |  |  |  |  | AUC [19]: 0.1 µM·h; F [20]: 6.6%; AUC [6]: 3.3 µM·h; AUC(0-t) at 8 h [21]: 0.06 µM·h; AUC [13]: 5 µM·h; F [22]: 5%; AUC [23]: 0.4 µM·h; AUC [24]: 1.5 µM·h

Further lines, with some results ahead:

F [1] | degraded at 1 h, 1 µM [2] | remaining at 3 h, 50 µM [3] | F [4] | AUC [5] | AUC ([6]; BLD = below limit of detection) | remaining at 3 h, 50 µM [7] | AUC [8] | AUC [9] | AUC [10] | F [11] | F [12] | AUC ([13]; BLD = below limit of detection) | remaining at 1 h, 50 µM [18] | AUC [26] | remaining at 1 h, 50 µM [27] | SMILES | other results
3.6% | > 25% | > 95% | 1.8% | BLD | BLD | > 95% |  | BLD | BLD | 3.6% | 1.8% | BLD | 1% | 0.9 µM·h | 8% | CC(C)C(=O)OCOC(=O)C1=C(S[C@@H]2CN[C@H](C(=O)Nc3cccc(C(=O)OCOC(=O)C(C)C)c3)C2)[C@H](C)[C@@H]2[C@@H]([C@@H](C)O)C(=O)N12 | AUC [25]: 2.2 µM·h; AUC ([8]; BLD = below limit of detection): BLD
 | > 25% | > 95% | 1.2% | BLD |  | > 95% |  |  | BLD |  | 1.2% |  | 0% | 0.7 µM·h | 15% | CC(C)C(=O)OCOC(=O)C1=C(S[C@@H]2CN[C@H](C(=O)Nc3cccc(C(=O)[O-])c3)C2)[C@H](C)[C@@H]2[C@@H]([C@@H](C)O)C(=O)N12.[Na+] | 
